PLK1 kinase inh: PLK1 (human) kinase inhibition | inhibition, % at 10 µM | recombinant PLK1 kinase, TR-FRET peptide phosphorylation | P53350 | AID 619 | 0.53% of 97,000 active;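 active = inhibition of 50% or more in the single-concentration screen; inactive = inhibition below 50%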;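 note: 0% = DMSO max control and 100% = H-89 dihydrochloride min control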
Target sequence (P53350 whole entry, looked up): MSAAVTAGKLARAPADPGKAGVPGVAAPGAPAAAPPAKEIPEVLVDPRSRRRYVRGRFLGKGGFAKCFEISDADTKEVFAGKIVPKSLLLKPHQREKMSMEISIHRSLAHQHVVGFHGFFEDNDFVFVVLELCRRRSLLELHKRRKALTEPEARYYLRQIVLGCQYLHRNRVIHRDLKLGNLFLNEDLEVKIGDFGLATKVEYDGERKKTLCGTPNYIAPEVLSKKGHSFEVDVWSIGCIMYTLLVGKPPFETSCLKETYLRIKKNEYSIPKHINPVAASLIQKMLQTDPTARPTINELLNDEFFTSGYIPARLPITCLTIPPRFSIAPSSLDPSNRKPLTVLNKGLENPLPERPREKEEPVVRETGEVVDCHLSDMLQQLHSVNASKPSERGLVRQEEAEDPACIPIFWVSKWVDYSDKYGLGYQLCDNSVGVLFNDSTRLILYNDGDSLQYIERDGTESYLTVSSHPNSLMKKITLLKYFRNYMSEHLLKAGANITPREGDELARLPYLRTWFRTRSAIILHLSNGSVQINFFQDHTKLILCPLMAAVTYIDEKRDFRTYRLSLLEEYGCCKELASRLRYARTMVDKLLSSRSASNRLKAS
EphB4 antag: antagonists of human EphB4-ephrin-B2 interaction | EphB4 LBD / TNYL-RAW-Alexa532 peptide, fluorescence polarization | 0.15% of 97,000 active | inhibition, % at 7 µM | P54760;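 active = inhibition above the screen-wide mean inhibition plus 3 SD, cut at about 15% in these data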;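 note: 0% = DMSO wells and 100% = excess unlabeled TNYL-RAW peptide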
LYP act: increases human PTPN22 phosphatase activity | activation, % at 2 µM | recombinant LYP, DiFMUP fluorescence; 0 = plate median, 100 = signal doubled | Q9Y2R2 | 0.11% of 96,000 active;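 active = activation at 2 µM above a set limit, the mean plus 5 SD, cut at about 37% in these data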
PLK1 PBD inh: Plk1 (human) PBD binding inhibition; P53350; Plk1 PBD phosphopeptide binding, fluorescence polarization; inhibition, %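 (tested at about 20 µM)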; 0.13% of 97,000 active; in the data active = inhibition above about 34%, passing the limit was not always enough
PTPN22 inh 2: blocks human PTPN22 phosphatase activity; 0.21% of 96,000 active; recombinant LYP catalytic domain, DiFMUP fluorescence; AID 640; inhibition, % at 2 µM; Q9Y2R2;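 active = inhibition at 2 µM at or above a set limit, the screen mean plus 3 SD, cut at about 24% in these data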;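 note: 0% = DMSO with enzyme and 100% = enzyme fully blocked by orthovanadate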
HIV Rev-RRE inh: HIV Rev-RRE protein-RNA interaction inhibition | Rev peptide-RRE RNA binding, FRET | inhibition, % at 8 µM | 0.79% of 97,000 active | AID 704;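 active = inhibition above the screen-wide mean plus 3 SD, cut at about 35% in these data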;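 note: 0% = median DMSO wells and 100% = median Neomycin B control wells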
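Test system: Cy5-tagged RRE RNA duplex with fluorescein-tagged Rev peptide; Probe or stimulus: labelled Rev peptide; Schedule: 5 min preincubation and 15 min binding, 25 °C; Signal: FRET fluorescence readout; Evaluation: % inhibition from 671/540 nm acceptor-to-donor ratio, scaled between controls; Control set: DMSO and neomycin B.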
Active calls of the source: *; [ ] = another dose, or the depositor's remark. Sampled rows, rich in hits. Any-hit rate of the full collection: about 2%.

Results for CCOc1ccc(C2C=C(c3ccc(F)cc3)Nc3ncnn32)cc1 (stereo not given) ?
PLK1 kinase inh: -14; EphB4 antag: 0; LYP act: 0; PLK1 PBD inh: -17; PTPN22 inh 2: -3; HIV Rev-RRE inh: 57*

Results for Cn1c(=O)c(NCCc2ccccc2)c2c3c(cccc31)C(=O)c1ccccc1-2 ?
PLK1 kinase inh: -152; EphB4 antag: 119*[fluorescence artefact?]; LYP act: 0; PLK1 PBD inh: -207; PTPN22 inh 2: -1; HIV Rev-RRE inh: 140*[fluorescence artefact?]

What do the screens show for `NC(=O)c1cccn1Cc1cccc(Cl)c1`?
PLK1 kinase inh: -7; EphB4 antag: 0; LYP act: 4; PLK1 PBD inh: 4; PTPN22 inh 2: -5; HIV Rev-RRE inh: 10

Results for Cc1nnc(NC(=O)c2sc3nc(-c4cccs4)cc(C(F)(F)F)c3c2N)s1 ?
PLK1 kinase inh: -42; EphB4 antag: 0; LYP act: 3; PLK1 PBD inh: -104; PTPN22 inh 2: -5; HIV Rev-RRE inh: 99*[fluorescence artefact?]

What do the screens show for `CCN1CCC2(CC1)C(C#N)=C(N)Oc1c2sc2nc(C)cc(C)c12`?
PLK1 kinase inh: -5; EphB4 antag: -2; LYP act: -1; PLK1 PBD inh: 15; PTPN22 inh 2: -1; HIV Rev-RRE inh: 66*

How did CCS(=O)(=O)n1nc(-c2ccc(Cl)cc2)nc1SC do in these assays?
PLK1 kinase inh: -7; EphB4 antag: 1; LYP act: -11; PLK1 PBD inh: -4; PTPN22 inh 2: 9; HIV Rev-RRE inh: 6

How did CCCCNc1c2c3c(cccc3n(C)c1=O)C(=O)c1ccccc1-2 do in these assays?
PLK1 kinase inh: -129; EphB4 antag: 15; LYP act: 7; PLK1 PBD inh: -138; PTPN22 inh 2: -8; HIV Rev-RRE inh: 142*[fluorescence artefact?]

Results for O=C(NCc1ccco1)c1ccc2nc3sc4c(c3c(=O)n2c1)CCCC4 ?
PLK1 kinase inh: -11; EphB4 antag: 0; LYP act: -26; PLK1 PBD inh: 20; PTPN22 inh 2: 25*; HIV Rev-RRE inh: 22

How did Cn1c(SCc2ccccc2)nnc1-c1c[nH]c2ccccc12 do in these assays?
PLK1 kinase inh: -18; EphB4 antag: 4; LYP act: -10; PLK1 PBD inh: -10; PTPN22 inh 2: 9; HIV Rev-RRE inh: 0

Results for Cc1ccc(-c2nc(CS(=O)(=O)CC(=O)NC3CCCCC3C)c(C)o2)cc1 (stereo not given) ?
PLK1 kinase inh: 54*; EphB4 antag: -5; PLK1 PBD inh: -21; HIV Rev-RRE inh: 0

What do the screens show for `COc1ccccc1-c1cnnc(N/N=C/c2ccc(-c3cccc(Br)c3)o2)n1`?
PLK1 kinase inh: -14; EphB4 antag: 4; LYP act: -31; PLK1 PBD inh: 0; PTPN22 inh 2: 31*; HIV Rev-RRE inh: 1

How did Cc1cc(NCCOCCO)n2ncc(-c3ccc(Cl)cc3)c2n1 do in these assays?
PLK1 kinase inh: -11; EphB4 antag: -1; LYP act: -5; PLK1 PBD inh: -16; PTPN22 inh 2: -2; HIV Rev-RRE inh: 11

Results for Cc1ccsc1C1NC(=O)c2c(sc3c2CCN(C)C3)N1 (stereo not given) ?
PLK1 kinase inh: 38; EphB4 antag: 1; LYP act: -5; PLK1 PBD inh: -1; PTPN22 inh 2: 2; HIV Rev-RRE inh: 100*[fluorescence artefact?]

How did Cc1cc(C(=O)COC(=O)C2=NNC(=O)CC2)c(C)n1-c1cccc(C(F)(F)F)c1 do in these assays?
PLK1 kinase inh: -1; EphB4 antag: 4; LYP act: -6; PLK1 PBD inh: 0; PTPN22 inh 2: 9; HIV Rev-RRE inh: 3

Results for COC(=O)c1ccc(CNC(=O)/C=C/c2cc([N+](=O)[O-])ccc2OC(F)F)cc1 ?
PLK1 kinase inh: -8; EphB4 antag: 0; LYP act: -17; PLK1 PBD inh: -10; PTPN22 inh 2: 15; HIV Rev-RRE inh: -2

What do the screens show for `N#C/C(=C\N1CCN(Cc2ccc3c(c2)OCO3)CC1)c1nc2ccccc2s1`?
PLK1 kinase inh: 29; EphB4 antag: 9; LYP act: -4; PLK1 PBD inh: -77; PTPN22 inh 2: 5; HIV Rev-RRE inh: 65*

Results for CC1CCN(C(=O)Cn2c(SCC(=O)Nc3nccs3)nc3ccccc32)CC1 ?
PLK1 kinase inh: 61*; EphB4 antag: -2; LYP act: 8; PLK1 PBD inh: 25; PTPN22 inh 2: -8; HIV Rev-RRE inh: 3

Results for CN(C)C=Nc1ncc2c3ccccc3n(CCN(C)C)c2c1C#N ?
PLK1 kinase inh: 45; EphB4 antag: 1; LYP act: 0; PLK1 PBD inh: 1; PTPN22 inh 2: 0; HIV Rev-RRE inh: 6

How did CC(=O)c1ccc(N2C(=O)C3C(C2=O)C(C(=O)c2ccc(Cl)cc2)N2CCCC32)cc1 (stereo not given) do in these assays?
PLK1 kinase inh: -9; EphB4 antag: -11; LYP act: 4; PLK1 PBD inh: -11; PTPN22 inh 2: -4; HIV Rev-RRE inh: 62*

Results for COc1ccc(N=Cc2c(O)[nH]c3ccccc23)cc1 ?
PLK1 kinase inh: -7; EphB4 antag: -4; LYP act: 4; PLK1 PBD inh: 16; PTPN22 inh 2: -4; HIV Rev-RRE inh: -1

Results for COC(=O)c1ccccc1NC(=O)N1CCN(C/C=C/c2ccccc2)CC1 ?
PLK1 kinase inh: -9; EphB4 antag: -5; LYP act: 7; PLK1 PBD inh: -7; PTPN22 inh 2: -12; HIV Rev-RRE inh: 0

What do the screens show for `CCN(CC)C(=O)c1sc2nc(-c3cccs3)cc(-c3ccc(Cl)cc3)c2c1N`?
PLK1 kinase inh: -28; EphB4 antag: -3; LYP act: 1; PLK1 PBD inh: -14; PTPN22 inh 2: -5; HIV Rev-RRE inh: 14

How did COc1ccc(Cl)cc1CN1CCN(c2nc(C)cc(C)c2C#N)CC1 do in these assays?
PLK1 kinase inh: 62*; EphB4 antag: -1; LYP act: -1; PLK1 PBD inh: 26; PTPN22 inh 2: -2; HIV Rev-RRE inh: 40*

What do the screens show for `COc1ccc(C(=O)CN2C(=O)C(C)(C)Oc3ccc(C(=O)N4CCCCCC4)cc32)cc1`?
PLK1 kinase inh: -5; EphB4 antag: 4; LYP act: 12; PLK1 PBD inh: 7; PTPN22 inh 2: -15; HIV Rev-RRE inh: 10

Results for O=[N+]([O-])c1ccc(/C=N/Nc2nc(-c3ccccc3)c3cc(Br)ccc3n2)o1 ?
PLK1 kinase inh: -13; EphB4 antag: 8; LYP act: 6; PLK1 PBD inh: -4; PTPN22 inh 2: -6; HIV Rev-RRE inh: 22

What do the screens show for `Brc1ccc(C2=CC(c3cccs3)n3ncnc3N2)cc1` (stereo not given)?
PLK1 kinase inh: 19; EphB4 antag: 6; LYP act: -4; PLK1 PBD inh: -123; PTPN22 inh 2: 7; HIV Rev-RRE inh: 135*[fluorescence artefact?]

Compound activity as filed in PubChem.
